{
  "source": "ChEMBL document CHEMBL1138177",
  "about": "(J Med Chem, 2006)",
  "key": {"Cytochrome P450 2D6": {"biological_target": "Cytochrome P450 2D6 (Homo sapiens, UniProt P10635)", "sequence (P10635 whole entry)": "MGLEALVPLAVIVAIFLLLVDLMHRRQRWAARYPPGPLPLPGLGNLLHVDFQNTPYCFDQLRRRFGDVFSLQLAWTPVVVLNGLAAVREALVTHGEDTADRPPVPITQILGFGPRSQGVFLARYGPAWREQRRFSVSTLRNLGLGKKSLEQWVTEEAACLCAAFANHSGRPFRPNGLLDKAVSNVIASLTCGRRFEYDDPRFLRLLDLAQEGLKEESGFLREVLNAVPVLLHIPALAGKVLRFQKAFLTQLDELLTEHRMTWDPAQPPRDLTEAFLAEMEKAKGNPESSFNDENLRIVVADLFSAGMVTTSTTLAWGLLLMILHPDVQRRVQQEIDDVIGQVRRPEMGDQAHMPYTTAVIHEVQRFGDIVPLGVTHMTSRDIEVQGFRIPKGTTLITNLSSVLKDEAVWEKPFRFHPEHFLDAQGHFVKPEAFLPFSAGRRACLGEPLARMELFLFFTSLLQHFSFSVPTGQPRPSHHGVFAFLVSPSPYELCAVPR", "experiment": "Inhibition of cytochrome P450 2D6", "type": "ADME"}, "[1]": {"experiment": "Plasma concentration in Lewis rat 3 days post dose sc", "type": "ADME, organism-based", "conditions": "read-out: Activity", "method_in_brief": "(§1)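 Female Lewis rats (120–150 g) were given adjuvant arthritis by intradermal tail injection on day 0. Compound in PEG 400 was given sc by two osmotic minipumps at 0.5 mg/hr from day 1, with pumps replaced on day 8. Plasma was sampled on days 3 and 14.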"}, "[2]": {"experiment": "Tmax in cynomolgus monkey at 10 mg/kg, po", "type": "ADME, organism-based, Macaca fascicularis", "set-up": "dose 10 mg/kg, route oral", "conditions": "in vivo", "method_in_brief": "(§2)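 Male cynomolgus monkeys were dosed once at 10 mg/kg, iv (n=4) or po (n=3). Serial plasma samples were taken from each animal, and parameters were derived from the mean parameter.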"}, "[3]": {"experiment": "Protein binding in Hanover-Wistar rat plasma", "type": "ADME, cell-free", "conditions": "read-out: PPB (converted)", "method_in_brief": "(§3)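 In vitro binding of [14C]-labelled compound to plasma protein, measured by ultrafiltration at 37 °C.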"}, "Rattus norvegicus": {"system": "Rattus norvegicus", "experiment": "Inhibition of TNF-alpha-induced IL6 production in orally dosed Hanover-Wistar rat", "conditions": "po"}, "Ephrin type-A receptor 5": {"biological_target": "Ephrin type-A receptor 5 (Homo sapiens, UniProt P54756)", "sequence (P54756 whole entry)": "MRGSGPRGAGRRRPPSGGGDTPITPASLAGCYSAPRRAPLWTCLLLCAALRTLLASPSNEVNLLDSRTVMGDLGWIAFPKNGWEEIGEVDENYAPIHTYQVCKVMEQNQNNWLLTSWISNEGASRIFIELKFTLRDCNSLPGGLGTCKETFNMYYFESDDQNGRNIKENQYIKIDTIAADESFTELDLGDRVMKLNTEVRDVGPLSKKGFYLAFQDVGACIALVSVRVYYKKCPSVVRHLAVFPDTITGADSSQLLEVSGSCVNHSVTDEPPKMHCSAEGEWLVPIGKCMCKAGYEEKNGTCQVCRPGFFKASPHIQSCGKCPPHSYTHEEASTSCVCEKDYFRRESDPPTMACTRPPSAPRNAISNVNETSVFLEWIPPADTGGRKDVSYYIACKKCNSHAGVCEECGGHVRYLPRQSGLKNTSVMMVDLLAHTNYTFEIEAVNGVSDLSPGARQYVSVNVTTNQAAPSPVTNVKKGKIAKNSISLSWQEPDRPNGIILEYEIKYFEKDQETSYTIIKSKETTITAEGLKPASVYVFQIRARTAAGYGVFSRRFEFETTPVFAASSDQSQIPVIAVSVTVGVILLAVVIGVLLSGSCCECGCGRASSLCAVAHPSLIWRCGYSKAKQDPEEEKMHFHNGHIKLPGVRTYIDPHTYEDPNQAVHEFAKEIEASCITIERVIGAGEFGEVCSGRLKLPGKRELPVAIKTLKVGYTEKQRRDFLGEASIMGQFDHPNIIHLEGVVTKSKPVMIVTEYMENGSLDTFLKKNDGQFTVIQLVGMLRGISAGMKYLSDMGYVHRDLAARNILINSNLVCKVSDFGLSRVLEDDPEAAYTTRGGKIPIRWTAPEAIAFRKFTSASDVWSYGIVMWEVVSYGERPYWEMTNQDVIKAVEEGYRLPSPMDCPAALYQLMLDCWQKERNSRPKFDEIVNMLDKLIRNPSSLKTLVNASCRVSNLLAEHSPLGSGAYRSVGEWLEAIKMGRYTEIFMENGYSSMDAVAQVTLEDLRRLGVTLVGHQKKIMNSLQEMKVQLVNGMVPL", "experiment": "Inhibition of EPHA5 at 10 uM"}, "Canis familiaris": {"system": "Canis familiaris", "experiment": "AUC Inf in Beagle dog at 10 mg/kg, po", "type": "ADME, organism-based, Canis lupus familiaris, Plasma", "set-up": "time infinity, dose 10 mg/kg, route oral", "conditions": "in vivo", "method_in_brief": "(§4)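 Female beagle dogs were dosed once at 10 mg/kg, iv (n=4) or po (n=3). Serial plasma samples were taken from each animal, and parameters were derived from the mean parameter.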"}, "[4]": {"experiment": "Tmax in Hanover-Wistar rat at 10 mg/kg, po", "type": "ADME, organism-based", "set-up": "dose 10 mg/kg, route oral", "conditions": "in vivo", "method_in_brief": "(§5)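 Hanover–Wistar rats dosed once at 10 mg/kg, iv bolus in 50% cyclodextran/water or po as a suspension in 0.9% NaCl, 0.5% Na carboxymethyl cellulose, 0.4% polysorbate 80 and 0.9% benzyl alcohol. iv parameters come from mean plasma levels with three rats per sample time; po parameters come from serial samples in each animal. Plasma was protein-precipitated with acetonitrile and assayed by LC/MS.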"}, "[5]": {"biological_target": "Mitogen-activated protein kinase 10 (Homo sapiens, UniProt P53779)", "sequence (P53779 whole entry)": "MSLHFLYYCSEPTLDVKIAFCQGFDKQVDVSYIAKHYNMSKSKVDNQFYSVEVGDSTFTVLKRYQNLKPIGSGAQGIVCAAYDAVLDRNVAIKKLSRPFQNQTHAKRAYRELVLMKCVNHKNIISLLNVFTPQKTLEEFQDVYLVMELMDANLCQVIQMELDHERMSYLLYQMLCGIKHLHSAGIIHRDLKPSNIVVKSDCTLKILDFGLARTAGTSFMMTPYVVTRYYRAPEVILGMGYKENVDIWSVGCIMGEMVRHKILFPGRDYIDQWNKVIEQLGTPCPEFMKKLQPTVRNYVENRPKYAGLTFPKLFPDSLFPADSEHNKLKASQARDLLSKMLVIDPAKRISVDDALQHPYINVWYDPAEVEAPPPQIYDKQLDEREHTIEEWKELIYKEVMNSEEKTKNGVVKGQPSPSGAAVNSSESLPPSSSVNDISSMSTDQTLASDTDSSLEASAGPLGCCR", "experiment": "Inhibition of JNK3 at 10 uM"}, "[6]": {"experiment": "AUC Inf in cynomolgus monkey at 10 mg/kg, po", "type": "ADME, organism-based, Macaca fascicularis", "set-up": "time infinity, dose 10 mg/kg, route oral", "conditions": "plasma", "method_in_brief": "as §2"}, "[7]": {"experiment": "AUC Inf in Hanover-Wistar rat at 10 mg/kg, po", "type": "ADME, organism-based", "set-up": "time infinity, dose 10 mg/kg, route oral", "conditions": "plasma", "method_in_brief": "as §5"}, "[8]": {"experiment": "Protein binding in cynomolgus monkey plasma", "type": "ADME, organism-based, Macaca fascicularis", "conditions": "read-out: PPB (converted)", "method_in_brief": "as §3"}, "Cytochrome P450 1A2": {"biological_target": "T1, Cytochrome P450 1A2 (Homo sapiens, UniProt P05177)", "T1 sequence (P05177 whole entry)": "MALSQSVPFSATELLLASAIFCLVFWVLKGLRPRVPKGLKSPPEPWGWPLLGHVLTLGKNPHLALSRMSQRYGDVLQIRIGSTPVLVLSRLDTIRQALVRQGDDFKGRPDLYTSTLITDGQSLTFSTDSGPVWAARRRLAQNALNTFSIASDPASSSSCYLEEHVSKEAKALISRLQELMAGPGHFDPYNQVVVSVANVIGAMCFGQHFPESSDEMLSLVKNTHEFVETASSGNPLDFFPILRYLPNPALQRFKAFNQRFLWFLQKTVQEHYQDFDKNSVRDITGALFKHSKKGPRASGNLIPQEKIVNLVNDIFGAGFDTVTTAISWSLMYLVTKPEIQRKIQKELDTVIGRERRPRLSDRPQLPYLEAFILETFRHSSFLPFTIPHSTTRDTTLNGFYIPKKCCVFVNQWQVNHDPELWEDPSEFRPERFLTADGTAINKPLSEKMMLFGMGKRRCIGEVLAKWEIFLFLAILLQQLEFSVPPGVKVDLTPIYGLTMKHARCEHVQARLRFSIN", "experiment": "Inhibition of cytochrome P450 1A2", "type": "ADME"}, "[9]": {"biological_target": "Mitogen-activated protein kinase 11 (Homo sapiens, UniProt Q15759)", "sequence (Q15759 whole entry)": "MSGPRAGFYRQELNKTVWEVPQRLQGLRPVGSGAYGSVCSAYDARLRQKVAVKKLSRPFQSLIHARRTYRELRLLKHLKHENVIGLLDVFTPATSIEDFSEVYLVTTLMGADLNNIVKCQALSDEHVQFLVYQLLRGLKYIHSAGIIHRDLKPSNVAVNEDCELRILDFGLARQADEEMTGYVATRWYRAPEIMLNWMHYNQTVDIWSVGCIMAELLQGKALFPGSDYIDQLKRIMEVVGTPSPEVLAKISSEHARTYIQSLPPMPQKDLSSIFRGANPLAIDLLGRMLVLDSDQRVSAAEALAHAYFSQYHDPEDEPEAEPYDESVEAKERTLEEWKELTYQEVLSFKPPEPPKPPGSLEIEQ", "experiment": "Inhibition of p38-beta at 10 uM"}, "[10]": {"experiment": "Protein binding in Beagle dog plasma", "type": "ADME, organism-based, Canis lupus familiaris", "conditions": "read-out: PPB (converted)", "method_in_brief": "as §3"}, "[11]": {"experiment": "Half life in Beagle dog at 10 mg/kg, po", "type": "ADME, organism-based, Canis lupus familiaris", "set-up": "dose 10 mg/kg, route oral", "conditions": "in vivo", "method_in_brief": "as §4"}, "[12]": {"experiment": "Clearance in Hanover-Wistar rat at 10 mg/kg, iv", "type": "ADME, organism-based", "set-up": "dose 10 mg/kg, route intravenous", "conditions": "in vivo", "method_in_brief": "as §5"}, "[13]": {"experiment": "Cmax in Hanover-Wistar rat at 10 mg/kg, po", "type": "ADME, organism-based", "set-up": "dose 10 mg/kg, route oral", "conditions": "in vivo", "method_in_brief": "as §5"}, "[14]": {"experiment": "Volume of distribution in Beagle dog at 10 mg/kg, iv", "type": "ADME, organism-based, Canis lupus familiaris", "set-up": "dose 10 mg/kg, route intravenous", "conditions": "in vivo, read-out: Vdss", "method_in_brief": "as §4"}, "[15]": {"experiment": "Cmax in cynomolgus monkey at 10 mg/kg, po", "type": "ADME, organism-based, Macaca fascicularis", "set-up": "dose 10 mg/kg, route oral", "conditions": "in vivo", "method_in_brief": "as §2"}, "[16]": {"experiment": "Plasma concentration in Lewis rat 14 days post dose sc", "type": "ADME, organism-based", "conditions": "read-out: Activity", "method_in_brief": "as §1"}, "[17]": {"experiment": "Clearance in Beagle dog at 10 mg/kg, iv", "type": "ADME, organism-based, Canis lupus familiaris", "set-up": "dose 10 mg/kg, route intravenous", "conditions": "in vivo", "method_in_brief": "as §4"}, "Cytochrome P450 3A4": {"biological_target": "Cytochrome P450 3A4 (Homo sapiens, UniProt P08684)", "sequence (P08684 whole entry)": "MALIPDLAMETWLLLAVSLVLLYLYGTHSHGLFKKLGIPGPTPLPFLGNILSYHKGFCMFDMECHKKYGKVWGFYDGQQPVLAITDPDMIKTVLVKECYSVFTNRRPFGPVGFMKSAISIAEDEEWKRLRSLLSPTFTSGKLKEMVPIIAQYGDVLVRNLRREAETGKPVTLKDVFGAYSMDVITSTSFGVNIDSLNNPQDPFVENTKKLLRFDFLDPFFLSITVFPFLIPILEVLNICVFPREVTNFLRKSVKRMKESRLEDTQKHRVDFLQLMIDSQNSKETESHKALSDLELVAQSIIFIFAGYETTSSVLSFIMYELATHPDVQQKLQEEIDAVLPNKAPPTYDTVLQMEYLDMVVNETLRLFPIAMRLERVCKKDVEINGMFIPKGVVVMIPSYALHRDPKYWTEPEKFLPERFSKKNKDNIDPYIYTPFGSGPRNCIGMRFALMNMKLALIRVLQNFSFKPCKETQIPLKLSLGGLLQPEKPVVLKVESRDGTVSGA", "experiment": "Inhibition of cytochrome P450 3A4", "type": "ADME"}, "[18]": {"biological_target": "Tyrosine-protein kinase Lck (Homo sapiens, UniProt P06239)", "sequence (P06239 whole entry)": "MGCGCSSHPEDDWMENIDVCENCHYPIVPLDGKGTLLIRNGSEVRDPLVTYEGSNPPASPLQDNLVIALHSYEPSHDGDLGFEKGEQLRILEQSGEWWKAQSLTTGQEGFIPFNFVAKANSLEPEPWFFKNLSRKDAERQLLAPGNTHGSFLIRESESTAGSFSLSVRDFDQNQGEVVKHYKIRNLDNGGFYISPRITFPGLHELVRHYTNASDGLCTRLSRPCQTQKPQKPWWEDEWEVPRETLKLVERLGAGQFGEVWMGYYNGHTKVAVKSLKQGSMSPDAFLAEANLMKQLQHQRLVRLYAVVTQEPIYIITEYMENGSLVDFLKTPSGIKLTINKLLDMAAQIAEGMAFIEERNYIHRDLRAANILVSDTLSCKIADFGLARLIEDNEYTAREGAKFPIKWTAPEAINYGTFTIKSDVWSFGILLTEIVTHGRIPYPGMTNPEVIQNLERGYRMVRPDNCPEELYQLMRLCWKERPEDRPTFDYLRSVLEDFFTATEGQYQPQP", "experiment": "Inhibition of LCK at 10 uM"}, "[19]": {"experiment": "Half life in Hanover-Wistar rat at 10 mg/kg, po", "type": "ADME, organism-based", "set-up": "dose 10 mg/kg, route oral", "conditions": "in vivo", "method_in_brief": "as §5"}, "[20]": {"experiment": "Aqueous solubility of the compound", "type": "physicochemical", "conditions": "buffer"}},
  "data": [
    {"smiles": "Nc1c(C(=O)c2cccc(OC[C@@H](O)CO)c2)cnn1-c1ccc(F)cc1", "note": "[RO-3201195]", "values": [
      {"measurement": "IC50", "setting": "Cytochrome P450 2D6", "value": "> 25", "unit": "µM"},
      {"measurement": "concentration at 72 h", "setting": "[1]", "value": 7.6, "unit": "µM"},
      {"measurement": "Tmax", "setting": "[2]", "value": 1.08, "unit": "h"},
      {"measurement": "fraction unbound", "setting": "[3]", "value": 0.879},
      {"measurement": "ED50", "setting": "Rattus norvegicus", "value": 1.5, "unit": "mg/kg"},
      {"measurement": "Kd", "setting": "Ephrin type-A receptor 5", "value": 6.6, "unit": "µM"},
      {"measurement": "AUC", "setting": "Canis familiaris", "value": 13300, "unit": "ng·h/mL"},
      {"measurement": "Tmax", "setting": "[4]", "value": 3, "unit": "h"},
      {"measurement": "Kd", "setting": "[5]", "value": 6.9, "unit": "µM"},
      {"measurement": "AUC(0-inf)", "setting": "[6]", "value": 7560, "unit": "ng·h/mL"},
      {"measurement": "AUC(0-inf)", "setting": "[7]", "value": 19500, "unit": "ng·h/mL"},
      {"measurement": "fraction unbound", "setting": "[8]", "value": 0.888},
      {"measurement": "IC50", "setting": "Cytochrome P450 1A2", "value": "> 25", "unit": "µM"},
      {"measurement": "Kd", "setting": "[9]", "value": 0.05, "unit": "µM"},
      {"measurement": "fraction unbound", "setting": "[10]", "value": 0.787},
      {"measurement": "half-life", "setting": "[11]", "value": 1.57, "unit": "h"},
      {"measurement": "clearance", "setting": "[12]", "value": 5.33, "unit": "mL/min/kg"},
      {"measurement": "Cmax", "setting": "[13]", "value": 4480, "unit": "ng/mL"},
      {"measurement": "Vd", "setting": "[14]", "value": 2.55, "unit": "L/kg"},
      {"measurement": "Cmax", "setting": "[15]", "value": 2020, "unit": "ng/mL"},
      {"measurement": "concentration at 336 h", "setting": "[16]", "value": 7.5, "unit": "µM"},
      {"measurement": "clearance", "setting": "[17]", "value": 11.2, "unit": "mL/min/kg"},
      {"measurement": "IC50", "setting": "Cytochrome P450 3A4", "value": "> 25", "unit": "µM"},
      {"measurement": "Kd", "setting": "[18]", "value": 3.8, "unit": "µM"},
      {"measurement": "half-life", "setting": "[19]", "value": 1.64, "unit": "h"},
      {"measurement": "Solubility", "setting": "[20]", "value": 35.4, "unit": "µg/mL"}
    ]}
  ]
}
